Laboratory results as given in paper PMC4461448 (Analytical biochemistry, 2015).
Where a SMILES comes first, the peptide text is derived from it. [ ]: non-standard residue; d: D form. Phe(4-CN) = N#Cc1ccc(C[C@H](N)C(=O)O)cc1

Test: not given
Conditions: value belongs to the α-helical peptide, not the tripeptide; cited from earlier work

Compound | N-terminal pKa value (pKaH) of an α-helical peptide with X at the N-terminus
N#Cc1ccc(C[C@H](NC(=O)[C@@H](N)CCCCN)C(=O)NCC(N)=O)cc1 [K] (H-Lys-[Phe(4-CN)]-Gly-NH2) | 8.12
N#Cc1ccc(C[C@H](NC(=O)[C@@H](N)CC(=O)O)C(=O)NCC(N)=O)cc1 [D] (H-Asp-[Phe(4-CN)]-Gly-NH2) | 8.25
CC(C)[C@H](N)C(=O)N[C@@H](Cc1ccc(C#N)cc1)C(=O)NCC(N)=O [V] (H-Val-[Phe(4-CN)]-Gly-NH2) | 8.14
C[C@H](N)C(=O)N[C@@H](Cc1ccc(C#N)cc1)C(=O)NCC(N)=O [A, reference compound] (H-Ala-[Phe(4-CN)]-Gly-NH2) | 8.35
CSCC[C@H](N)C(=O)N[C@@H](Cc1ccc(C#N)cc1)C(=O)NCC(N)=O [M, reference compound] (H-Met-[Phe(4-CN)]-Gly-NH2) | 7.83
N#Cc1ccc(C[C@H](NC(=O)[C@@H](N)CC(N)=O)C(=O)NCC(N)=O)cc1 [N] (H-Asn-[Phe(4-CN)]-Gly-NH2) | 7.07
N#Cc1ccc(C[C@H](NC(=O)CN)C(=O)NCC(N)=O)cc1 [G, reference compound] (H-Gly-[Phe(4-CN)]-Gly-NH2) | 8.51
N#Cc1ccc(C[C@H](NC(=O)[C@@H]2CCCN2)C(=O)NCC(N)=O)cc1 [P] (H-Pro-[Phe(4-CN)]-Gly-NH2) | 8.85
N#Cc1ccc(C[C@H](NC(=O)[C@@H](N)CO)C(=O)NCC(N)=O)cc1 [S] (H-Ser-[Phe(4-CN)]-Gly-NH2) | 7.63

Test: not given
Conditions: melittin, Gly residue at the N-terminus; cited from earlier work

Compound | N-terminal pKa of the amino group
melittin | 7.85

Test: pH titration via PheCN fluorescence to determine N-terminal pKa
Assay type: physicochemical
Conditions: 20 μM peptide, pH 2-12, 25 °C, excitation 275 nm
Method in brief: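 Peptides were HPLC-purified and mass-verified, and concentration was set optically from absorbance at 280 nm (ε 850 M−1 cm−1). Each pH was made by mixing peptide stocks in 25 mM H3PO4 and 25 mM NaOH, then read on a pH meter. Spectra were taken in a 1 cm cuvette at 1 nm resolution, 1 s/nm, with buffer background subtracted. Peak intensity was fitted to a two-state equation with linear acidic and basic baselines to give pKa (±0.1).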

Compound | pH dependence of PheCN fluorescence intensity (acid-base titration transition)
CC(=O)NCC(=O)N[C@@H](Cc1ccc(C#N)cc1)C(=O)NCC(N)=O [*GFCNG] (Ac-Gly-[Phe(4-CN)]-Gly-NH2) | does not show such a transition
